# Assay results of several laboratories.
# Each line is one published result; the experiments were not run side by side.
# Observed: enzyme activity
# Mode: inhibitor
# EGFR: Epidermal growth factor receptor (EGFR, Homo sapiens, UniProt P00533)
# CDK6 with cyclin D3: Cyclin-dependent kinase 6, with cyclin D3 (CDK6, Homo sapiens, UniProt Q00534)
# MTOR: Serine/threonine-protein kinase mTOR (MTOR, Homo sapiens, UniProt P42345)
# CA2: Carbonic anhydrase 2 (CA2, Bos taurus, UniProt P00921)
# YCK2: Serine/threonine protein kinase YCK2 (YCK2, Candida albicans, UniProt A0A1D8PKB4)
SMILES,target,method,IC50 [µM]
CCCCCCCCCCCC[N+]1(C)CCOCC1,EGFR,ELISA,1.35
CNS(=O)(=O)c1ccc(Nc2ncc(C(F)(F)F)c(N3CCC[C@](C)(O)C3)n2)c(C)c1,CDK6 with cyclin D3,radiometric,3.55
CCCCNC(c1ccccc1)c1c(N)[nH]c(=O)[nH]c1=O (stereo not drawn),EGFR,,0.988
COc1ccc(-c2ccc3c(N4CCOC[C@@H]4C)nc(N4CCOC[C@@H]4C)nc3n2)cc1C(=O)NCCOCCOCCOCCONC(=O)c1ccc(F)c(F)c1Nc1ccc(I)cc1F,MTOR,FRET,0.028 to 0.04
NS(=O)(=O)c1ccc(Nc2nc3nc(=S)[nH]c(-c4cccc(O)c4)c3s2)cc1,CA2,absorbance,0.0627
Cc1cc(O)c(-c2ccc([C@@H](C)CN(C)C)cc2)c2c1[nH]c(=O)c1sccc12,"Cyclin-dependent kinase 6, with cyclin D1 (CDK6, Homo sapiens, UniProt Q00534)",,> 1
O=C1CCC(N2C(=O)c3ccccc3C2=O)C(=O)N1 (stereo not drawn),EGFR,,1.13
N#Cc1ccc(NC(=O)Nc2ccccc2)cc1,"SRSF protein kinase 3 (SRPK3, Homo sapiens, UniProt Q9UPE1)",FRET,5.7
Oc1ccccc1-c1n[nH]cc1-c1ccnc2ccccc12,YCK2,ADP detection,0.35
COc1ccc(N2CCN(Cc3cn4c(-c5ccc(Br)cc5)nnc4s3)CC2)cc1,"Ferroptosis suppressor protein 1 (AIFM2, Homo sapiens, UniProt Q9BRQ8, S364A/T363A)",absorbance,0.061
c1ccc(-c2n[nH]cc2-c2ccncc2)nc1,YCK2,ADP detection,0.52
Cc1cc2c(cc1C)N[C@H](c1ccccc1)[C@@H](O)C(=O)N2,MTOR,,0.144
CCNC(c1ccccc1)c1c(N)[nH]c(=O)[nH]c1=O (stereo not drawn),EGFR,,0.653
Nc1cnccc1Nc1ccc(Cl)c(Cl)c1,"DNA-3-methyladenine glycosylase (Homo sapiens, UniProt P29372)",,> 99
CNS(=O)(=O)c1ccc(Nc2ncc3cc(Cl)c(=O)n(C4CCCC4)c3n2)c(C)c1,CDK6 with cyclin D3,radiometric,0.062
c1ccc(-c2[nH]ccc2-c2ccnc3ccccc23)nc1,YCK2,ADP detection,4.9
COc1ccc(-c2ccc3c(N4CCOC[C@@H]4C)nc(N4CCOC[C@@H]4C)nc3n2)cc1COC(=O)CCOCCOCCOCCONC(=O)c1ccc(F)c(F)c1Nc1ccc(I)cc1F,MTOR,FRET,0.0405
O=C1/C(=C/c2ccc3ccccc3c2O)NC(=S)N1c1ccccc1,EGFR,ELISA,0.183
O=C(/C=C/c1ccc(F)cc1)c1nc2ccccc2n1Cc1cn([C@@H]2O[C@H](CO)[C@H](O)[C@H](O)[C@H]2O)nn1,EGFR,,0.069
NS(=O)(=O)c1ccc(-n2nc(C(=O)NN=Cc3ccccc3O)cc2-c2ccccc2)cc1,"Serine/threonine-protein kinase B-raf (BRAF, Homo sapiens, UniProt P15056, V600E)",,17.5
O=C1C[C@@H](c2ccc(O)cc2)Oc2cc(O)cc(O)c21,CA2,absorbance,68.9
CC(=O)c1nc2ccccc2n1Cc1cn([C@@H]2O[C@H](CO)[C@H](O)[C@H](O)[C@H]2O)nn1,EGFR,,0.324
CNS(=O)(=O)c1ccc(Nc2ncc(C(F)(F)F)c([C@H]3CC[C@@](C)(O)CC3)n2)c(C)c1,CDK6 with cyclin D3,radiometric,8.65
COc1c(Cl)cccc1Nc1c(-c2ccncc2OC[C@@H]2COCCO2)[nH]c2c1C(=O)NCC2,EGFR,TR-FRET,< 0.0005
